{
  "source": "ChEMBL document CHEMBL3102750",
  "about": "(J Med Chem, 2013)",
  "key": {"[1]": {"biological_target": "T1, Muscarinic acetylcholine receptor M5 (Homo sapiens) (UniProt P08912)", "T1 sequence (whole entry)": "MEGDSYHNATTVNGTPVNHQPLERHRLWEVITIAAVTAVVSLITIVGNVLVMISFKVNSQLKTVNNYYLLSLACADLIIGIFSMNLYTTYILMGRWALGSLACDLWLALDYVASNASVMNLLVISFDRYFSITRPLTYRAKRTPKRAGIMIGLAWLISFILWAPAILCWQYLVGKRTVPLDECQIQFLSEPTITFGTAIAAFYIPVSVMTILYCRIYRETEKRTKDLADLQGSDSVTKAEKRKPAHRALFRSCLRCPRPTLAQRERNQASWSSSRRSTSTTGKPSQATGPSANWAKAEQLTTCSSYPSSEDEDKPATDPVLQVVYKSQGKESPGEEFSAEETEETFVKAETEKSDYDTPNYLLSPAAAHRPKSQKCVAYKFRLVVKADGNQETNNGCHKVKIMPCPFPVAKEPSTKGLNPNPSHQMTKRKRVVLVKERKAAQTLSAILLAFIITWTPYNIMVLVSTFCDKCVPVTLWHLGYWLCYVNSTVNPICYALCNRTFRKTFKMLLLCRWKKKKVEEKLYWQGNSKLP", "assay": "Negative allosteric modulation of human muscarinic acetylcholine receptor M5 expressed in CHO cells assessed as reduction of acetylcholine-induced calcium mobilization at 10 uM incubated for 150 secs prior to acetylcholine induction by Fluo-4 AM staining-based fluorescence assay relative to control", "format": "functional, cell-based", "parameters": "scale not given: the % may be the effect or the level left"}, "[2]": {"biological_target": "T2, Muscarinic acetylcholine receptor M5 (Rattus norvegicus, UniProt P08911)", "T2 sequence (P08911 whole entry)": "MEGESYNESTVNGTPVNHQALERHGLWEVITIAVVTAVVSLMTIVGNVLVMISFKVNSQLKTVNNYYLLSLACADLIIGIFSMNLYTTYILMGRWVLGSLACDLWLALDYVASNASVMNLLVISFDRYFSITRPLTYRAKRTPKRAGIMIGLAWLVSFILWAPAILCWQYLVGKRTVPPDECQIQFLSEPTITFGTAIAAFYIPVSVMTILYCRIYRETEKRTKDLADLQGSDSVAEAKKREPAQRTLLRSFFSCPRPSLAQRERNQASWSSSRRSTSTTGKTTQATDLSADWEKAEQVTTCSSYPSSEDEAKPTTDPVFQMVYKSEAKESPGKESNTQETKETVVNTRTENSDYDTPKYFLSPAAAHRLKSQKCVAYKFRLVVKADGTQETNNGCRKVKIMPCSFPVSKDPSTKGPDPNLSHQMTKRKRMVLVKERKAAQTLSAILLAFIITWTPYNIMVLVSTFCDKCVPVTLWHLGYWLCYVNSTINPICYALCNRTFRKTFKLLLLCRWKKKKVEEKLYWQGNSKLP", "assay": "Negative allosteric modulation of rat muscarinic acetylcholine receptor M5 expressed in CHO cells assessed as inhibition of acetylcholine-induced calcium mobilization incubated for 150 secs prior to acetylcholine induction by Fluo-4 AM staining-based fluorescence assay", "format": "functional, cell-based"}, "[3]": {"biological_target": "T3, Muscarinic acetylcholine receptor M1 (Homo sapiens, UniProt P11229)", "T3 sequence (P11229 whole entry)": "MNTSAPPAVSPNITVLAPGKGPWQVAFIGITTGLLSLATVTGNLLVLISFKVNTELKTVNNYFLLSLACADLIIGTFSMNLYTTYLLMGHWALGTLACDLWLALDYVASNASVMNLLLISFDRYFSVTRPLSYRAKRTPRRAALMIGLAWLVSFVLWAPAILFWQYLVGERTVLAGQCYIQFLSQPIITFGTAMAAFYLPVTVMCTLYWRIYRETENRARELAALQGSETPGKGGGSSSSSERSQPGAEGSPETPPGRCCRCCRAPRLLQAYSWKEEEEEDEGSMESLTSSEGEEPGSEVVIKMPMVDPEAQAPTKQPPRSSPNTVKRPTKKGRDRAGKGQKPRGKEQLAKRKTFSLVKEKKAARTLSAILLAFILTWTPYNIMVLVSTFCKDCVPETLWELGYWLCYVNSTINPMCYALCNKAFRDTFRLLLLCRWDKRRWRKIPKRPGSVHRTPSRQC", "assay": "Negative allosteric modulation of human muscarinic acetylcholine receptor M1 expressed in CHO cells assessed as inhibition of acetylcholine-induced calcium mobilization incubated for 150 secs prior to acetylcholine induction by Fluo-4 AM staining-based fluorescence assay", "format": "functional, cell-based"}, "Cytochrome P450 3A4": {"biological_target": "Cytochrome P450 3A4 (Homo sapiens, UniProt P08684)", "sequence (P08684 whole entry)": "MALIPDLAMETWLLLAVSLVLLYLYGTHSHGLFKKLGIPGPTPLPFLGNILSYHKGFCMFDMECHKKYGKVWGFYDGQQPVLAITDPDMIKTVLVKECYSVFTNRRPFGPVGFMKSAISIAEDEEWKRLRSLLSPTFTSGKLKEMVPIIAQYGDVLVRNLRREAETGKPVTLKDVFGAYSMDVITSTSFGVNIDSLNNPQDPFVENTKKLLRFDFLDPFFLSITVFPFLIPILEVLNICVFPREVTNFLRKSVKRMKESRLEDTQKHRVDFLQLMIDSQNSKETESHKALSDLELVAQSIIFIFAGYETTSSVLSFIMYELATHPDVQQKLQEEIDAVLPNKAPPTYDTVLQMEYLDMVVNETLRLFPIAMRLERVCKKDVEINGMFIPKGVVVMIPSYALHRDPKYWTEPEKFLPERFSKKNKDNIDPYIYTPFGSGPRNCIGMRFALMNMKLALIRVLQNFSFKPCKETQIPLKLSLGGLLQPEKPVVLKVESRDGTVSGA", "assay": "Inhibition of CYP3A4 in human liver microsomes using midazolam as substrate preincubated for 15 mins followed by NADPH addition measured after 8 mins by LC/MS/MS analysis", "format": "ADME"}, "[4]": {"assay": "Ratio of brain to plasma partition coefficient in Sprague-Dawley rat at 10 mg/kg, po measured at 1 hr", "format": "ADME, organism-based", "parameters": "dose 10 mg/kg, route oral", "method_in_brief": "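Oral CNS distribution study in male Sprague-Dawley rats (n=2), 10 mg/kg; brain and plasma sampled one hour post-dose. Total (Kp) and unbound (Kp,uu) brain-plasma partition coefficients calculated, with unbound fractions from plasma and brain homogenate binding.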"}, "Plasma [5]": {"system": "Plasma", "assay": "Fraction unbound in Sprague-Dawley rat plasma at 5 uM after 4 hrs by equilibrium dialysis method", "format": "ADME, cell-free", "method_in_brief": "(§1)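 Fraction unbound determined in plasma from rat, cynomolgus monkey and human.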"}, "[6]": {"assay": "Tmax in po dosed Sprague-Dawley rat", "format": "ADME, organism-based", "settings": "in vivo"}, "Cytochrome P450 1A2": {"biological_target": "T4, Cytochrome P450 1A2 (Homo sapiens, UniProt P05177)", "T4 sequence (P05177 whole entry)": "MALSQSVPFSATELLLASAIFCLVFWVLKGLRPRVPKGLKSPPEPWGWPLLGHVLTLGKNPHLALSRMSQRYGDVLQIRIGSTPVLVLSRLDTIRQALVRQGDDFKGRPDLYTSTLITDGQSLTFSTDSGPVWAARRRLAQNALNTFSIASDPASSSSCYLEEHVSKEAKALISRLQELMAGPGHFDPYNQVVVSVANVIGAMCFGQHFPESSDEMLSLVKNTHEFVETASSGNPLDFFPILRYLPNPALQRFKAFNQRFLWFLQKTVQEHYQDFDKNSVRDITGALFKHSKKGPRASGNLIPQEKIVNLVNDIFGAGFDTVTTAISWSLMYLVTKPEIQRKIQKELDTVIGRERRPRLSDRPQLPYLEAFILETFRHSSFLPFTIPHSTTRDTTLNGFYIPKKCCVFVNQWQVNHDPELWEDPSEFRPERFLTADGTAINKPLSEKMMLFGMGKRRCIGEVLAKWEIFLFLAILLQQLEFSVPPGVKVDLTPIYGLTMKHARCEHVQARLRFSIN", "assay": "Inhibition of CYP1A2 in human liver microsomes using phenacetin as substrate preincubated for 15 mins followed by NADPH addition measured after 8 mins by LC/MS/MS analysis", "format": "ADME"}, "[7]": {"assay": "Cmax in po dosed Sprague-Dawley rat", "format": "ADME, organism-based", "parameters": "route oral", "settings": "in vivo"}, "Rattus norvegicus": {"system": "Rattus norvegicus", "assay": "Volume of distribution at steady state in Sprague-Dawley rat at 1 mg/kg, iv", "format": "ADME, organism-based", "parameters": "dose 1 mg/kg, route intravenous", "settings": "in vivo"}, "Cynomolgus monkey": {"system": "Cynomolgus monkey", "assay": "Volume of distribution at steady state in cynomolgus monkey at 1 mg/kg, iv", "format": "ADME, organism-based, Macaca fascicularis", "parameters": "dose 1 mg/kg, route intravenous", "settings": "in vivo"}, "Plasma [8]": {"system": "Plasma", "assay": "Fraction unbound in human plasma at 5 uM after 4 hrs by equilibrium dialysis method", "format": "ADME, cell-free", "method_in_brief": "as §1"}, "[9]": {"assay": "Oral bioavailability in Sprague-Dawley rat", "format": "ADME, organism-based", "settings": "in vivo"}, "Plasma [10]": {"system": "Plasma", "assay": "Fraction unbound in cynomolgus monkey plasma at 5 uM after 4 hrs by equilibrium dialysis method", "format": "ADME, cell-free, Macaca fascicularis", "method_in_brief": "as §1"}},
  "data": [
    {"smiles": "O=C(c1ccc(F)c(F)c1)N1CCN2C(=O)c3ccccc3C12c1ccccc1", "note": "(stereo not given)", "values": [
      {"measurement": "Activity", "setting": "[1]", "result": 0, "unit": "%"},
      {"measurement": "IC50", "setting": "[2]", "result": 2.1, "unit": "µM"},
      {"measurement": "IC50", "setting": "[3]", "result": "> 30", "unit": "µM"}
    ]},
    {"smiles": "O=C(c1ccc(F)c(F)c1)N1CCN2C(=O)c3ccccc3[C@@]12c1ccc(Cl)cc1", "values": [
      {"measurement": "IC50", "setting": "Cytochrome P450 3A4", "result": 16, "unit": "µM"},
      {"measurement": "BPR", "setting": "[4]", "result": 1.8},
      {"measurement": "Fu", "setting": "Plasma [5]", "result": 0.029},
      {"measurement": "Tmax", "setting": "[6]", "result": 7, "unit": "h"},
      {"measurement": "IC50", "setting": "Cytochrome P450 1A2", "result": 25, "unit": "µM"},
      {"measurement": "Cmax", "setting": "[7]", "result": 1400, "unit": "nM"},
      {"measurement": "Vdss", "setting": "Rattus norvegicus", "result": 16, "unit": "L/kg"},
      {"measurement": "Vdss", "setting": "Cynomolgus monkey", "result": 1.9, "unit": "L/kg"},
      {"measurement": "Fu", "setting": "Plasma [8]", "result": 0.013},
      {"measurement": "IC50", "setting": "[3]", "result": "> 30", "unit": "µM"},
      {"measurement": "bioavailability", "setting": "[9]", "result": 80, "unit": "%"},
      {"measurement": "Fu", "setting": "Plasma [10]", "result": 0.001}
    ]}
  ]
}
